In ChEMBL document CHEMBL2034854, “Design, synthesis and biological evaluation of novel amino acid ureido derivatives as aminopeptidase N/CD13 inhibitors” (Bioorg Med Chem, 2012):
Active and inactive are the calls of the source. The calls are words filed in the database; no cut-off is given here.

Legend:
Aminopeptidase N [1] = molecular target: T1, Aminopeptidase N (Sus scrofa, UniProt P15145); assay: Inhibition of pig kidney APN using L-Leu-p-nitroanilide as substrate incubated for 5 mins prior to substrate addition measured after 30 mins by UV/VIS spectrophotometry
T1 sequence (P15145 whole entry): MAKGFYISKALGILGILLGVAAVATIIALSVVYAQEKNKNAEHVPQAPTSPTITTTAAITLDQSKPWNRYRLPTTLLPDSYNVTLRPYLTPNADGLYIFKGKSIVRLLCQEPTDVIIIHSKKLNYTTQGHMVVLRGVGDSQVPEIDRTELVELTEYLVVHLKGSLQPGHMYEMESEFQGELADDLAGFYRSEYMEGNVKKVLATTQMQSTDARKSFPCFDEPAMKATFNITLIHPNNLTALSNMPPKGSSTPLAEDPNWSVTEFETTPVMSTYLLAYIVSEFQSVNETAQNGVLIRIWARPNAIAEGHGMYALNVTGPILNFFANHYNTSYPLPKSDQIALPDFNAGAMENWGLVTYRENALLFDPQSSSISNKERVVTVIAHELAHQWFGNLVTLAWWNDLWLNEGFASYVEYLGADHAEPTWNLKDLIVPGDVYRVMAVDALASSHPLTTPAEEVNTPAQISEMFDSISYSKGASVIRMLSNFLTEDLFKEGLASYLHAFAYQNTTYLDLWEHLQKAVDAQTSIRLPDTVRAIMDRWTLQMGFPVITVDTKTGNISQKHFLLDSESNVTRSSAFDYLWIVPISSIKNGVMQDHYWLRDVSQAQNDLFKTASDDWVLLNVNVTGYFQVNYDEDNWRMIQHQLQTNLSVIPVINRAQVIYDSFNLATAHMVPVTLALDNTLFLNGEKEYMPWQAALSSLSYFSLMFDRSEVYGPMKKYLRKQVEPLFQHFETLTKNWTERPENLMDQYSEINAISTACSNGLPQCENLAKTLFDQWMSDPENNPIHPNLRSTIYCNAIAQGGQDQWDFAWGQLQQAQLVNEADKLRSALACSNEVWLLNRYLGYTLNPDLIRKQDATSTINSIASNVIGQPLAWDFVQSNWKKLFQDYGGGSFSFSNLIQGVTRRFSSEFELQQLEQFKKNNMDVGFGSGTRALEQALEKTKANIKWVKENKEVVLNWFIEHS
In short: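 Porcine kidney microsomal APN, 6 μg/mL final, in 50 mM PBS pH 7.2 with 0.5% DMSO final. Inhibitor and enzyme preincubated 5 min at room temperature. Percent inhibition from control and zero-setting OD; IC50 calculated.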

Aminopeptidase N [2] = molecular target: Aminopeptidase N (Homo sapiens, UniProt P15144); assay: Inhibition of APN in human ES2 cell surface using L-Leu-p-nitroanilide as substrate incubated for 5 mins prior to substrate addition measured after 1 hr by UV/VIS spectrophotometry
Chain of Aminopeptidase N (Homo sapiens, UniProt P15144) (P15144 whole entry): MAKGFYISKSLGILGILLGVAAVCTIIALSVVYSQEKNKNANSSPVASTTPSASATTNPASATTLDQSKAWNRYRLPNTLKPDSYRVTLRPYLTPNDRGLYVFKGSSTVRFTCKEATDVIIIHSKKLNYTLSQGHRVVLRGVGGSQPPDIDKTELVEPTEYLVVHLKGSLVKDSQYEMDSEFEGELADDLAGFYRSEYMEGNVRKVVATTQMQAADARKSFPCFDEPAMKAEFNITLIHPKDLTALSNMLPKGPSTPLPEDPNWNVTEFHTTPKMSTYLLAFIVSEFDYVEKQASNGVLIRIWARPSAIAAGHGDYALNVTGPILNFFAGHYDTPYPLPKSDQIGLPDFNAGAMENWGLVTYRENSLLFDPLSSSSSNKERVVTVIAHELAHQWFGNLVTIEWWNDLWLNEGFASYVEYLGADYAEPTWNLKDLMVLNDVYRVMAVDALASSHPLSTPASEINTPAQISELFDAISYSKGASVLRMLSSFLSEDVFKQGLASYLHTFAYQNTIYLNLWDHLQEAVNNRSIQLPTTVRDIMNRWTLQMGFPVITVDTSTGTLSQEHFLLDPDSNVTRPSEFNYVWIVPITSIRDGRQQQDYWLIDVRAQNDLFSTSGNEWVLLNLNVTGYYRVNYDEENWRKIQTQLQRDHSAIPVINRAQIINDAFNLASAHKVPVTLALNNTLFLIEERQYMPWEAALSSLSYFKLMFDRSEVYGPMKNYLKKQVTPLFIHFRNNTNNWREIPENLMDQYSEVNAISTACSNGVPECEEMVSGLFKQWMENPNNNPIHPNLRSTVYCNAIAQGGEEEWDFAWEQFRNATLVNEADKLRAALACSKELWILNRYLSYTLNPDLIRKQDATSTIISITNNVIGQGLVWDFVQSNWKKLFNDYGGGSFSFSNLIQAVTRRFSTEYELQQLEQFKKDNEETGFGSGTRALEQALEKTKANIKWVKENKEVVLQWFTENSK
In short: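 Enzyme source: intact ES-2 cells, 2 × 10^5 per well, in 10 mM PBS pH 7.4 with 0.1% DMSO final. Inhibitors preincubated with cells 5 min at room temperature. L-Leu-p-nitroanilide then added, 1 h at 37 °C. Inhibition from control and zero-setting OD; IC50 calculated; mean ± SD of three assays.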

[3] = molecular target: 72 kDa type IV collagenase (Homo sapiens, UniProt P08253); assay: Inhibition of recombinant MMP2 using succinylated gelatin as substrate incubated for 10 mins prior to substrate addition measured after 1 hr by UV/VIS spectrophotometry
Chain of 72 kDa type IV collagenase (P08253 whole entry): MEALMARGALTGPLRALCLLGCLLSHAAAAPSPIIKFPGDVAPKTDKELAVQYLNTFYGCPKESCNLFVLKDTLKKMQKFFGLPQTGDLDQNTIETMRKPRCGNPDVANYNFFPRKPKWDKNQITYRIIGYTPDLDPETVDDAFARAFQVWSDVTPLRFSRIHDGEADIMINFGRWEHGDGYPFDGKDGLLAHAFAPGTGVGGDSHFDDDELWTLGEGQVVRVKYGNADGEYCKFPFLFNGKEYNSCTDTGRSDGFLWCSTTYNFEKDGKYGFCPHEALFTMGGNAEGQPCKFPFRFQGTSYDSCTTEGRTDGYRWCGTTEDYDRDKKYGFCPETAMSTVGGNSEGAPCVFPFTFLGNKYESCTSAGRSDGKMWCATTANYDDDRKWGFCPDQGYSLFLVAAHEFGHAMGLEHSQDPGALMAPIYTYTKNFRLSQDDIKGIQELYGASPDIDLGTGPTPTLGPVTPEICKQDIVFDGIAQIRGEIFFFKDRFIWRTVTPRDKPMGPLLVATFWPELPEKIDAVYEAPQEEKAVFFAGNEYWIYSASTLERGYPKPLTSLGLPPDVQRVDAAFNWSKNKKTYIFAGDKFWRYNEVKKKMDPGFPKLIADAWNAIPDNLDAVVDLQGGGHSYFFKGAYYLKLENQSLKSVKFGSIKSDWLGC
In short: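 Recombinant MMP-2 and compound, both in 50 mM sodium borate pH 8.5, held 10 min at 37 °C. Succinylated gelatin then added for 60 min at 37 °C. Free amines developed with 0.03% picrylsulfonic acid, 20 min at room temperature, read at 450 nm. Inhibition from control and zero-setting OD; IC50 calculated; three assays, SD <10% of means.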

[4] = Antiproliferative activity against human ES2 cells after 48 hrs by MTT assay; format: functional, cell-based; details: ES-2, 48 h
In short: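 ES-2 cells grown in RPMI-1640 with 10% FBS, seeded 8000 per well and left to adhere 10 h. Compounds then added at a range of concentrations in the same medium with 0.1% DMSO, 48 h at 37 °C in CO2. MTT added for 4 h; formazan dissolved in DMSO, read at 590 nm. Inhibition from control and zero-setting OD; IC50 calculated; three assays.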

ES2 [5] = assay: Antimetastatic activity against human ES2 cells assessed as inhibition of migration through transwell chamber without matrigel coating at 100 ug/mL after 3 hrs by crystal voilet staining; format: functional, cell-based
In short: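 Uncoated transwell inserts. Upper chamber holds compound at 100 µg/mL in RPMI-1640 with 1% FBS, 0.1% DMSO final, plus ES-2 cells (60000 per well). Migration 3 h at 37 °C in CO2. Upper-side cells swabbed away; migrated cells fixed and stained with 0.1% crystal violet, extracted with 33% acetic acid, read at 595 nm. Rate uses treated, control and blank OD. Repeated ≥3 times in triplicate.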

[6] = Antimetastatic activity against human ES2 cells assessed as inhibition of invasion through transwell chamber with matrigel coating at 10 to 100 ug/mL after 8 hrs by crystal voilet staining relative to control; format: functional
In short: (§1)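 ES-2 cells (100,000 per insert) in RPMI-1640 with 1% FBS placed on Matrigel inserts rehydrated 2 h; lower chamber RPMI-1640 with 10% FBS. Compound at 10 and 100 μg/mL with 0.1% DMSO final added to upper chamber. Invasion 8 h at 37 °C in CO2. Non-invading cells swabbed off; remaining cells fixed and crystal-violet stained, counted in five random ×100 fields per insert. At least three experiments, triplicates.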

ES2 [7] = assay: Antimetastatic activity against human ES2 cells assessed as inhibition of invasion through transwell chamber with matrigel coating after 8 hrs by crystal voilet staining; format: functional, cell-based; in short: as §1

Row | SMILES | IC50 (Aminopeptidase N [1]) [µM] | also measured
1 | CC[C@H](C)[C@H](NC(=O)NCCc1ccccc1)C(=O)NO | > 100 | 
2 | O=C(NCc1ccccc1)N[C@@H](Cc1ccccc1)C(=O)NO | 5.6 | IC50 (Aminopeptidase N [2]): 16 µM; IC50 [3]: > 500 µM; IC50 [4]: 510 µM; inhibition (ES2 [5]): inactive
3 | CC(C)[C@H](NC(=O)NCc1ccccc1)C(=O)NO | 17 | 
4 | CSCC[C@H](NC(=O)NCc1ccccc1)C(=O)NO | 3.8 | IC50 (Aminopeptidase N [2]): 22 µM; IC50 [3]: > 500 µM; IC50 [4]: > 1000 µM
5 | CC(C)C[C@H](NC(=O)[C@@H](O)[C@H](N)Cc1ccccc1)C(=O)O [UBENIMEX] |  | IC50 [4]: 490 µM
6 | O=C(N[C@@H](Cc1ccccc1)C(=O)NO)N[C@@H](Cc1ccccc1)C(=O)NO | > 100 | 
7 | CSCC[C@H](NC(=O)NC(C)(C)C)C(=O)NO | > 100 | 
8 | CC(C)C[C@H](NC(=O)NCCc1ccccc1)C(=O)NO | 1.1 | IC50 (Aminopeptidase N [2]): 5.1 µM; IC50 [3]: > 500 µM; IC50 [4]: 96 µM; inhibition (ES2 [5]): inactive; inhibition (INH) [6]: 55%; inhibition (ES2 [7]): Dose-dependent effect
9 | CC(C)C[C@H](NC(=O)OCCc1ccccc1)C(=O)NO | 18 | 
10 | CC[C@H](C)[C@H](NC(=O)NC(C)(C)C)C(=O)NO | > 100 | 
11 | C[C@H](NC(=O)NCc1ccccc1)C(=O)NO | 21 | 
12 | O=C(CNC(=O)NCc1ccccc1)NO | 32 | 
13 | CC(C)[C@H](NC(=O)NC(C)(C)C)C(=O)NO | > 100 | 
14 | CC[C@H](C)[C@H](NC(=O)NCc1ccccc1)C(=O)NO | 4.1 | IC50 (Aminopeptidase N [2]): 39 µM; IC50 [3]: > 500 µM; IC50 [4]: 770 µM; inhibition (ES2 [5]): inactive
15 | CSCC[C@H](NC(=O)NCCc1ccccc1)C(=O)NO | > 100 | 

Continued, in another order:

Row | IC50 (Aminopeptidase N [1]) [µM] | SMILES | also measured
16 | 6.5 | O=C(NCCc1ccccc1)N[C@@H](Cc1ccccc1)C(=O)NO | 
17 | 21 | C[C@H](NC(=O)NCCc1ccccc1)C(=O)NO | 
18 | > 100 | CC(C)(C)NC(=O)NCC(=O)NO | 
19 | 52 | O=C(CNC(=O)NCCc1ccccc1)NO | 
20 | > 100 | CC(C)C[C@H](NC(=O)NC(C)(C)C)C(=O)NO | 
21 | > 100 | C[C@H](NC(=O)NC(C)(C)C)C(=O)NO | 
22 | > 100 | CC(C)[C@H](NC(=O)NCCc1ccccc1)C(=O)NO | 
23 | > 100 | CC(C)(C)NC(=O)N[C@@H](Cc1ccccc1)C(=O)NO | 
24 | 9.1 | CC(C)C[C@H](NC(=O)OCc1ccccc1)C(=O)NO | 
25 | > 100 | CC(C)C[C@H](NC(=O)NC1CCCCC1)C(=O)NO | 
26 | > 100 | CC(C)C[C@H](NC(=O)N[C@@H](CC(C)C)C(=O)NO)C(=O)NO | 
